Active and inactive are the calls of the source.
Assays:
Assay type in all cases: functional, organism-based
Mus musculus [1] = experiment: Immuno-adjuvant activity in BALB/c mouse assessed as increase in anti-OVA Ig2a antibody in serum at 50 ug, sc administered on day 0, 14 and 28 and measured at 4 weeks in presence of chicken egg ovalbumin by ELISA; settings: dose 50.0 µg, time 6.0 weeks, in the assay text read “measured at 6 weeks” for “measured at 4 weeks”
Procedure, shortened: (§1)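 Female BALB/c mice (8–10 wk, six per group) immunized s.c. with OVA 20 μg ± adjuvant on days 0, 14, 28. Tail-vein serum taken before each dose and 2 wk after the last. ELISA on OVA-coated (0.1 μg/mL) plates in borate saline pH 8.2. Twofold serum dilutions in duplicate, overnight at 4 °C. HRP anti-mouse IgG/subclass applied 4 h, OPD substrate, read at 490 nm. Concentrations from reference-serum standard curves (4-parameter fit).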

Mus musculus [2] = experiment: Immuno-adjuvant activity in BALB/c mouse assessed as increase in intracellular level of INFgamma in spleen CD4+ cells at 50 ug, sc administered on day 0, 14 and 28 and measured at week 6 post immunization by flow cytometry analysis; settings: dose 50.0 µg, time 6.0 weeks
Procedure, shortened: (§2)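 Female BALB/c mice (8–10 wk, six per group) given OVA 20 μg s.c. with adjuvant on days 0, 14, 28; spleens taken at week 6. Splenocytes stained with viability dye, Fc-blocked, surface-stained 30 min. For intracellular cytokines, cells stimulated 5 h with leukocyte activation cocktail plus GolgiPlug, then fixed/permeabilized. IL-21 detected with IL-21R Fc chimera. All steps at 4 °C. Read as MFI, mean ± SEM.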

Mus musculus [3] = experiment: Immuno-adjuvant activity in BALB/c mouse Splenocyte assessed as increase in CD4+ surface expression of PD-1 at 50 ug, sc administered on day 0, 14 and 28 and measured at week 6 post immunization by flow cytometry analysis; settings: dose 50.0 µg, time 6.0 weeks; procedure, shortened: as §2
Mus musculus [4] = experiment: Immuno-adjuvant activity in BALB/c mouse assessed as increase in intracellular level of INFgamma in spleen CD8+ cells at 50 ug, sc administered on day 0, 14 and 28 and measured at week 6 post immunization by flow cytometry analysis; settings: dose 50.0 µg, time 6.0 weeks; procedure, shortened: as §2
Mus musculus [5] = experiment: Immuno-adjuvant activity in BALB/c mouse assessed as increase in CD19+ B cells in spleen at 50 ug, sc administered on day 0, 14 and 28 and measured at week 6 post immunization by flow cytometry analysis; settings: dose 50.0 µg, time 6.0 weeks
Procedure, shortened: (§3)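 Female BALB/c mice (8–10 wk, six per group), OVA 20 μg s.c. plus adjuvant on days 0, 14, 28; spleens collected week 6. Single-cell splenocyte suspensions stained and analysed by flow cytometry. TFH gated PD-1+Bcl6+Foxp3−CD4+CD3+, TFR PD-1+Bcl6+Foxp3+CD4+CD3+, dark zone GC B cells CXCR4hiCD86loFas+GL-7+CD19+. Steps at 4 °C. Mean ± SEM; unpaired t tests.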

Mus musculus [6] = experiment: Immuno-adjuvant activity in BALB/c mouse assessed as increase in ratio of TFH to TFR cells at 50 ug, sc administered on day 0, 14 and 28 and measured at week 6 post immunization by flow cytometry analysis; settings: dose 50.0 µg, time 6.0 weeks; procedure, shortened: as §3
Mus musculus [7] = experiment: Immuno-adjuvant activity in BALB/c mouse assessed as increase in anti-OVA IgG antibody in serum at 20 ug, sc administered on day 0, 14 and 28 and measured at 2, 4 and 6 weeks in presence of chicken egg ovalbumin by ELISA; settings: dose 20.0 µg, time 2-6 weeks; procedure, shortened: as §1
Mus musculus [8] = experiment: Immuno-adjuvant activity in BALB/c mouse assessed as increase in anti-OVA IgG2a antibody in serum at 20 ug, sc administered on day 0, 14 and 28 and measured at 2 weeks in presence of chicken egg ovalbumin by ELISA; settings: dose 20.0 µg; procedure, shortened: as §1
Mus musculus [9] = experiment: Immuno-adjuvant activity in BALB/c mouse assessed as increase in anti-OVA Ig2a antibody in serum at 20 ug, sc administered on day 0, 14 and 28 and measured at 4 and 6 weeks in presence of chicken egg ovalbumin by ELISA; settings: dose 20.0 µg, time 4-6 weeks; procedure, shortened: as §1
Mus musculus [10] = experiment: Immuno-adjuvant activity in BALB/c mouse Splenocyte assessed as increase in CD8+ T cells at 20 ug, sc administered on day 0, 14 and 28 and measured at week 6 post immunization by flow cytometry analysis; settings: dose 20.0 µg, time 6.0 weeks; procedure, shortened: as §2
Mus musculus [11] = experiment: Immuno-adjuvant activity in BALB/c mouse Splenocyte assessed as increase in CD4+ T cells at 20 ug, sc administered on day 0, 14 and 28 and measured at week 6 post immunization by flow cytometry analysis; settings: dose 20.0 µg, time 6.0 weeks; procedure, shortened: as §2
Mus musculus [12] = experiment: Immuno-adjuvant activity in BALB/c mouse assessed as increase in IL-4 expressing CD4+ effector T cells in spleen at 20 ug, sc administered on day 0, 14 and 28 and measured at week 6 post immunization by flow cytometry analysis; settings: T-cell, dose 20.0 µg, time 6.0 weeks; procedure, shortened: as §2
Mus musculus [13] = experiment: Immuno-adjuvant activity in BALB/c mouse assessed as increase in IL-21 expressing CD4+ effector T cells in spleen at 20 ug, sc administered on day 0, 14 and 28 and measured at week 6 post immunization by flow cytometry analysis; settings: T-cell, dose 20.0 µg, time 6.0 weeks; procedure, shortened: as §2
Mus musculus [14] = experiment: Immuno-adjuvant activity in BALB/c mouse assessed as increase in follicular helper T cells in spleen at 20 ug, sc administered on day 0, 14 and 28 and measured at week 6 post immunization by flow cytometry analysis; settings: T-cell, dose 20.0 µg, time 6.0 weeks; procedure, shortened: as §3
Mus musculus [15] = experiment: Immuno-adjuvant activity in BALB/c mouse assessed as increase in CD19+ B cells in spleen at 20 ug, sc administered on day 0, 14 and 28 and measured at week 6 post immunization by flow cytometry analysis; settings: dose 20.0 µg, time 6.0 weeks; procedure, shortened: as §3
Mus musculus [16] = experiment: Immuno-adjuvant activity in BALB/c mouse assessed as increase in ratio of TFH to TFR cells at 20 ug, sc administered on day 0, 14 and 28 and measured at week 6 post immunization by flow cytometry analysis; settings: dose 20.0 µg, time 6.0 weeks; procedure, shortened: as §3
Mus musculus [17] = experiment: Immuno-adjuvant activity in BALB/c mouse assessed as reduction in TFR cells in spleen at 20 ug, sc administered on day 0, 14 and 28 and measured at week 6 post immunization by flow cytometry analysis; settings: dose 20.0 µg, time 6.0 weeks; procedure, shortened: as §3
Mus musculus [18] = experiment: Immuno-adjuvant activity in BALB/c mouse assessed as increase in dark zone B cells at 20 ug, sc administered on day 0, 14 and 28 and measured at week 6 post immunization by flow cytometry analysis; settings: dose 20.0 µg, time 6.0 weeks; procedure, shortened: as §3

Measured: Activity

C[C@@H]1O[C@@H](O[C@H]2[C@H](O)[C@@H](C(=O)NCCCCCCCCCCC(=O)OCc3cccc([N+](=O)[O-])c3)O[C@@H](O[C@H]3CC[C@]4(C)[C@H]5CC=C6[C@@H]7CC(C)(C)CC[C@]7(C(=O)O[C@@H]7O[C@H](C)[C@H](O)[C@H](O)[C@H]7O[C@@H]7O[C@@H](C)[C@H](O[C@@H]8OC[C@@H](O)[C@H](O)[C@H]8O)[C@@H](O[C@@H]8O[C@H](CO)[C@@H](O)[C@H](O[C@@H]9OC[C@@H](O)[C@H](O)[C@H]9O)[C@H]8O)[C@H]7O)[C@H](O)C[C@@]6(C)[C@]5(C)CC[C@H]4[C@]3(C)C=O)[C@@H]2O[C@@H]2O[C@H](CO)[C@H](O)[C@H](O)[C@H]2O)[C@H](O)[C@H](O)[C@H]1O
active: Mus musculus [1] | Mus musculus [2] | Mus musculus [3] | Mus musculus [4] | Mus musculus [5] | Mus musculus [6]

COc1cccc(COC(=O)CCCCCCCCCCNC(=O)[C@H]2O[C@@H](O[C@H]3CC[C@]4(C)[C@H]5CC=C6[C@@H]7CC(C)(C)CC[C@]7(C(=O)O[C@@H]7O[C@H](C)[C@H](O)[C@H](O)[C@H]7O[C@@H]7O[C@@H](C)[C@H](O[C@@H]8OC[C@@H](O)[C@H](O)[C@H]8O)[C@@H](O[C@@H]8O[C@H](CO)[C@@H](O)[C@H](O[C@@H]9OC[C@@H](O)[C@H](O)[C@H]9O)[C@H]8O)[C@H]7O)[C@H](O)C[C@@]6(C)[C@]5(C)CC[C@H]4[C@]3(C)C=O)[C@H](O[C@@H]3O[C@H](CO)[C@H](O)[C@H](O)[C@H]3O)[C@@H](O[C@@H]3O[C@@H](C)[C@H](O)[C@@H](O)[C@H]3O)[C@@H]2O)c1
active: Mus musculus [1] | Mus musculus [2] | Mus musculus [3] | Mus musculus [4] | Mus musculus [5]

CC[C@H](C)[C@H](C[C@H](O)CC(=O)O[C@@H]1[C@H](O)[C@@H](O[C@@H]2O[C@@H](C)[C@H](O[C@@H]3OC[C@@H](O)[C@H](O[C@@H]4OC[C@](O)(CO)[C@H]4O)[C@H]3O)[C@@H](O)[C@H]2O)[C@H](OC(=O)[C@]23CCC(C)(C)C[C@H]2C2=CC[C@@H]4[C@@]5(C)CC[C@H](O[C@@H]6O[C@H](C(=O)O)[C@@H](O)[C@H](O[C@@H]7OC[C@@H](O)[C@H](O)[C@H]7O)[C@H]6O[C@@H]6O[C@H](CO)[C@H](O)[C@H](O)[C@H]6O)[C@@](C)(C=O)[C@@H]5CC[C@@]4(C)[C@]2(C)C[C@H]3O)O[C@@H]1C)OC(=O)C[C@@H](O)C[C@H](O[C@@H]1O[C@@H](CO)[C@H](O)[C@H]1O)[C@@H](C)CC
active: Mus musculus [7] | Mus musculus [8] | Mus musculus [9] | Mus musculus [10] | Mus musculus [11] | Mus musculus [12] | Mus musculus [13] | Mus musculus [14] | Mus musculus [15] | Mus musculus [16] | Mus musculus [17] | Mus musculus [18]

C[C@@H]1O[C@@H](O[C@H]2[C@H](O)[C@@H](C(=O)NCCCCCCCCCCC(=O)OCc3ccc(F)cc3)O[C@@H](O[C@H]3CC[C@]4(C)[C@H]5CC=C6[C@@H]7CC(C)(C)CC[C@]7(C(=O)O[C@@H]7O[C@H](C)[C@H](O)[C@H](O)[C@H]7O[C@@H]7O[C@@H](C)[C@H](O[C@@H]8OC[C@@H](O)[C@H](O)[C@H]8O)[C@@H](O[C@@H]8O[C@H](CO)[C@@H](O)[C@H](O[C@@H]9OC[C@@H](O)[C@H](O)[C@H]9O)[C@H]8O)[C@H]7O)[C@H](O)C[C@@]6(C)[C@]5(C)CC[C@H]4[C@]3(C)C=O)[C@@H]2O[C@@H]2O[C@H](CO)[C@H](O)[C@H](O)[C@H]2O)[C@H](O)[C@H](O)[C@H]1O
active: Mus musculus [1] | Mus musculus [3] | Mus musculus [4] | Mus musculus [5] | Mus musculus [6]

— ChEMBL document CHEMBL5096226, “Structure-Activity Relationship Study of Momordica Saponin II Derivatives as Vaccine Adjuvants” (J Med Chem, 2022)
